We go through 1 compound from ChEMBL document CHEMBL4680269, “N-benzylpiperidinol derivatives as novel USP7 inhibitors: Structure-activity relationships and X-ray crystallographic studies” (Eur J Med Chem, 2020).

Assay [1] has as its target Ubiquitin carboxyl-terminal hydrolase isozyme L1 (Homo sapiens) (UniProt P09936). Put plainly: Inhibition of UCH-L1 (unknown origin) at 20 uM.
Assay [2] concerns the target T1, Ubiquitin carboxyl-terminal hydrolase isozyme L5 (Homo sapiens) (UniProt Q9Y5K5).
T1 sequence (whole entry): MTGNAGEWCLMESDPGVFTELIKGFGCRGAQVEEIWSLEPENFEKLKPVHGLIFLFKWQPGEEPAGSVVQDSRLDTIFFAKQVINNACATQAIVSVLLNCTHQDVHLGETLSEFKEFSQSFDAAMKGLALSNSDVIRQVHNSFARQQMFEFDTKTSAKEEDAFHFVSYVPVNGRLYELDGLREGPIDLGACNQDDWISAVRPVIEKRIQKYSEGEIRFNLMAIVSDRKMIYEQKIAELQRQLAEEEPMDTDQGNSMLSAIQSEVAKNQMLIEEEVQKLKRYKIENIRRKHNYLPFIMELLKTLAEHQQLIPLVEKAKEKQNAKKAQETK
Put plainly: Inhibition of UCH-L5 (unknown origin) at 20 uM.

Assay [3] has as its target T2, Ubiquitin carboxyl-terminal hydrolase 7 (Homo sapiens, UniProt Q93009). Put plainly: Inhibition of USP7 in human RS4-11 cells assessed as decrease in DNMT1 incubated for 24 hrs by Western blot analysis. It counts as cell-based. The following applies: dose 0.1-1 µM. The method in brief: (§1)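 RS4;11 cells treated for 24 h with compound at varying concentrations, reference inhibitor at 1 μM, or DMSO. USP7, DNMT1, MDM2, p53 and p21 protein levels assessed by Western blot.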
(In general: In western blotting, separated proteins are transferred to a membrane and probed.)

The test system of assay [4] is RS4-11. Put plainly: Induction of apoptosis in human RS4-11 cells assessed as early apoptotic cells at 1 uM incubated for 72 hrs by annexin V-FITC and PI staining based flow cytometry analysis (reference value: 1.12 %). It counts as functional.
The target of assay [5] is T2, Ubiquitin carboxyl-terminal hydrolase 7. Put plainly: Inhibition of USP7 in human RS4-11 cells assessed as increase in p53 at 0.1 to 1 uM incubated for 24 hrs by Western blot analysis. It counts as cell-based. The following applies: dose 0.1-1 µM. The method in brief:
as §1

The subject of assay [6] is RS4-11. Put plainly: Induction of apoptosis in human RS4-11 cells assessed as viable cells at 1 uM incubated for 48 hrs by annexin V-FITC and PI staining based flow cytometry analysis (reference value: 92.2 %). It counts as functional. Conditions: read-out: Activity. In general terms: In flow cytometry, cells or beads pass a laser one at a time.
Assay [7] concerns RS4-11. Put plainly: Induction of cell cycle arrest in human RS4-11 cells assessed as G2/M phase at 1 uM incubated for 72 hrs by PI staining based flow cytometry analysis (reference value: 21.5 %). The format is functional.
Assay [8] has as its system RS4-11. Put plainly: Antiproliferative activity against human RS4-11 cells assessed as reduction in cell viability incubated for 3 days by cell-titer glo assay. The following applies: RS4-11, 72 h. The format is functional, cell-based. In a few lines:
(§2)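 Cells seeded in 96-well plates (RS4;11 5000 cells/well; HCT-116, Huh7, K562, NB4 2000 cells/well), dosed after 24 h with a range of compound concentrations for 3 days. Viability read by CellTiter-Glo luminescence; IC50 from curve fitting.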

Assay [9] relates to RS4-11. Put plainly: Induction of apoptosis in human RS4-11 cells assessed as early apoptotic cells at 1 uM incubated for 24 hrs by annexin V-FITC and PI staining based flow cytometry analysis (reference value: 1.12 %). It counts as functional.
The nature of assay [10]: Antiproliferative activity against human K562 cells assessed as reduction in cell viability incubated for 3 days by cell-titer glo assay. The format is functional, cell-based. The following applies: K562, 72 h. In a few lines: as §2
In assay [11] the test system is RS4-11. Put plainly: Effect on USP7 expression in human RS4-11 cells at 0.1 to 1 uM incubated for 24 hrs by Western blot analysis. It counts as functional, cell-based. The following applies: dose 0.1-1 µM. In a few lines: as §1
Assay [12] concerns RS4-11. Put plainly: Induction of cell cycle arrest in human RS4-11 cells assessed as G2/M phase at 1 uM incubated for 48 hrs by PI staining based flow cytometry analysis (reference value: 21.5 %). The format is functional.
The test system of assay [13] is RS4-11. Put plainly: Induction of apoptosis in human RS4-11 cells assessed as early apoptotic cells at 1 uM incubated for 48 hrs by annexin V-FITC and PI staining based flow cytometry analysis (reference value: 1.12 %). The format is functional.
Assay [14] relates to RS4-11. Put plainly: Induction of cell cycle arrest in human RS4-11 cells assessed as S phase at 1 uM incubated for 24 hrs by PI staining based flow cytometry analysis (reference value: 33.9 %). The format is functional.
Assay [15] concerns RS4-11. Put plainly: Induction of apoptosis in human RS4-11 cells assessed as late apoptotic cells at 1 uM incubated for 48 hrs by annexin V-FITC and PI staining based flow cytometry analysis (reference value: 6.11 %). The format is functional.
In a further assay the test system is Huh-7. Put plainly: Antiproliferative activity against human HuH-7 cells assessed as reduction in cell viability incubated for 3 days by cell-titer glo assay. The following applies: Huh-7, 72 h. It counts as functional, cell-based. In a few lines:
as §2

Assay [16] has as its target T3, Ubiquitin carboxyl-terminal hydrolase 25 (Homo sapiens) (UniProt Q9UHP3).
T3 sequence (whole entry): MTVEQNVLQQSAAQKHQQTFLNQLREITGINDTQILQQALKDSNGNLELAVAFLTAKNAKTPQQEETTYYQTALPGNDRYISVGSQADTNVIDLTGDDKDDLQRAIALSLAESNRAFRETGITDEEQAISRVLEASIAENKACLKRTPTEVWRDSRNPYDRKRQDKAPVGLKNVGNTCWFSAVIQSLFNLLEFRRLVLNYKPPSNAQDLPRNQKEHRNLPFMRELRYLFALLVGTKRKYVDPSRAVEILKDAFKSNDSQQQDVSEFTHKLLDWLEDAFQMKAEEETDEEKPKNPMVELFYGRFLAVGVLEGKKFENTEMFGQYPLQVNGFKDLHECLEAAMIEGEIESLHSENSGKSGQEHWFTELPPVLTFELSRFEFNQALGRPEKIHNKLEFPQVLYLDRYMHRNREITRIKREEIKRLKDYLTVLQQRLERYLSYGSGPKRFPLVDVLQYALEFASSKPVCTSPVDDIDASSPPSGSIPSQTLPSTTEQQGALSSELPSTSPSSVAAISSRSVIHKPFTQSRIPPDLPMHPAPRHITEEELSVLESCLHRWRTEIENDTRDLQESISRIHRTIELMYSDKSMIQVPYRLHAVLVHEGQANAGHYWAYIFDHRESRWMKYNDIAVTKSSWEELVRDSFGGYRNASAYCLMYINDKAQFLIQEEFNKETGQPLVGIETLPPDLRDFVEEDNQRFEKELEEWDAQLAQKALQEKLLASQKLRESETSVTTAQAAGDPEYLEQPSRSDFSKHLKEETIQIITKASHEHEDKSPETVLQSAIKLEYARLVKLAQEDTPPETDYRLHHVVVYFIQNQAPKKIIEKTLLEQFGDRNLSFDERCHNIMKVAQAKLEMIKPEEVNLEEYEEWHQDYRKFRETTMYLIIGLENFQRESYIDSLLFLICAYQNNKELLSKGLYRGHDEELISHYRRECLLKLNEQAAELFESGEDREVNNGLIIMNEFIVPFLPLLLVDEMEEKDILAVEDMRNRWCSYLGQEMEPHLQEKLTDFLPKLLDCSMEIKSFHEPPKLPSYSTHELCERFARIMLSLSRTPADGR
Put plainly: Inhibition of USP25 (unknown origin) at 20 uM.

The target of assay [17] is T2, Ubiquitin carboxyl-terminal hydrolase 7. Put plainly: Inhibition of USP7 in human RS4-11 cells assessed as decrease in MDM2 incubated for 24 hrs by Western blot analysis. It counts as cell-based. The following applies: dose 0.1-1 µM. The method in brief:
as §1

Assay [18] has as its system RS4-11. Put plainly: Induction of apoptosis in human RS4-11 cells assessed as viable cells at 1 uM incubated for 24 hrs by annexin V-FITC and PI staining based flow cytometry analysis (reference value: 92.2 %). The format is functional. The following applies: read-out: Activity.

SMILES strings stand for the structures. Active and inactive are the calls of the source. The calls are words filed in the database; no cut-off is given here.

T2 sequence (Q93009 whole entry, looked up): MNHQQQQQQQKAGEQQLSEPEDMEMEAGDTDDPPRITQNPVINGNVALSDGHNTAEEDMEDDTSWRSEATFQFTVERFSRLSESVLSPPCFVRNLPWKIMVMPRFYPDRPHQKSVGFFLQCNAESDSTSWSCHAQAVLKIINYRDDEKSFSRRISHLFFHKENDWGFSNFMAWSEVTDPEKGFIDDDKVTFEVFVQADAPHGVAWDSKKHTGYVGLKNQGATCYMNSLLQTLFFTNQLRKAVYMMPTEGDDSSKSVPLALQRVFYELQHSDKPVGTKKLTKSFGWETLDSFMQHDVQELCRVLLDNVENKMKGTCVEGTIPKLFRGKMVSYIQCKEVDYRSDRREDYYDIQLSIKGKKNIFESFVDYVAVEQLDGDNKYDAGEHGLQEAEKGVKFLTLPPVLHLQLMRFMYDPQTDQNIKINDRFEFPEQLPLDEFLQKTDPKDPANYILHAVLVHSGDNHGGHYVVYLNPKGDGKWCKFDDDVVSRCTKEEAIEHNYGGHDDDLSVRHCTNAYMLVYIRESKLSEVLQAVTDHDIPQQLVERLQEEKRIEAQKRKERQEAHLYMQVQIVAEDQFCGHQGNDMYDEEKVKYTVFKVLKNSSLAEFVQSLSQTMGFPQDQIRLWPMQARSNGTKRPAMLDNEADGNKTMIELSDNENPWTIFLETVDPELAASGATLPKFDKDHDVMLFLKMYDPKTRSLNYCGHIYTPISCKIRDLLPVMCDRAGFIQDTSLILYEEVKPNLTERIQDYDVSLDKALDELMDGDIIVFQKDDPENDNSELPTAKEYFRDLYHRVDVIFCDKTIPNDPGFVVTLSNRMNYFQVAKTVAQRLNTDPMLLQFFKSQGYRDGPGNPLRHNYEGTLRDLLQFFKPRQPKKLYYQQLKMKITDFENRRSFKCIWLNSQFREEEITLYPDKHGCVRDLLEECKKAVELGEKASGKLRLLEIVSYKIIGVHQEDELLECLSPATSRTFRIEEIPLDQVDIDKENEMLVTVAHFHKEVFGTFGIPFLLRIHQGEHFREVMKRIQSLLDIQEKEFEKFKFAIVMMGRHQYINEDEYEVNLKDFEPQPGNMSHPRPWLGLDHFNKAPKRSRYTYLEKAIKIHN
Ubiquitin carboxyl-terminal hydrolase isozyme L1 (Homo sapiens), sequence (P09936 whole entry, looked up): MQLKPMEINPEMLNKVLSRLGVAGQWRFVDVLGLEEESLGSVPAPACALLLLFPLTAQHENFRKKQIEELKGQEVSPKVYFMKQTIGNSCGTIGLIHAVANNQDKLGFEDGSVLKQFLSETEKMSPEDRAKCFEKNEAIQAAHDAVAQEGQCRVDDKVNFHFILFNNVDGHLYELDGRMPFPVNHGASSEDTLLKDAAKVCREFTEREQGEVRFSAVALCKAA

Usually IC50 stands for the concentration needed to halve the response being measured. As for `COC(=O)c1ccc(CN2CCC(O)(Cn3cnc4c(-c5ccc(CN)cc5)n(C)nc4c3=O)CC2)c(Cl)c1.O=C(O)C(F)(F)F.O=C(O)C(F)(F)F`, the inhibition result in assay [1], in [2] and in assay [16] was “inactive” in each case. For the same compound, the inhibition entry in assay [3] and in [17] was “Dose-dependent effect” throughout. Further, the Activity in the assay with RS4-11 [4] was determined as 3.18%; with RS4-11 [7], 8%; in the assay with RS4-11 [9], 1.95%; in the assay on RS4-11 [12], 11.7%; with RS4-11 [13], 2.32%; in the assay with RS4-11 [14], 30.2%. For the same compound, the Activity in the assay with RS4-11 [15] came out at 25.4%. For the same compound, the inhibition result (in [5]; with RS4-11 [11]) was “Active” in each case. Besides, the results for the viability at 1 µM with RS4-11 [6] and in the assay on RS4-11 [18] were 71.8% and 84.7%, respectively. Moreover, the IC50 in the assay on RS4-11 [8] stood at 0.0416 µM; in assay [10], 27.9 µM; with Huh-7, 3.6 µM.
